OXTR potentiate: human OXTR potentiators, primary screen, fluorescence, CHO-OTR cells, Fluo-8 calcium; activation, % at 3 µM; hit rate 0.061% among 320,000; AID 2445, 2010; Fluo-8 calcium fluorescence, potentiator mode; 0% = oxytocin EC15, 100% = EC100;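 active = activation above that plate's cutoff, the mean activation of tested compounds plus 3 SD, cut at about 6.6% in these data, passing the limit was not always enough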;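 note: 100% uses oxytocin at 75 nM as the full agonist control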
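Assay system: CHO-OTR cells, human receptor / Also added: oxytocin at about EC15, sub-maximal agonist stimulus / Dosing: single dose, 3.0 µM nominal final compound concentration / Incubation: 6 min pre-incubation, 100 s read / Technique: Fluo-8 calcium dye fluorescence / Read-out: % activation vs EC15 and EC100 oxytocin / Benchmarks: EC15 oxytocin low, 75 nM oxytocin high / Replicates: singlicate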
TRPML3 agonist: human TRPML3 channel agonists, primary screen, cell-based, HEK293 TRPML3-YFP, Fluo-8 calcium fluorescence, 3 µM. 100% = the carbachol control signal. activation, % at 3 µM. hit rate 0.29% among 220,000. AID 1448, 2008;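 active = activation above its plate's cutoff, the mean activation of the plate's test wells plus 3 SD, cut at about 12% in these data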;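 note: 0% = DMSO only wells and 100% = carbachol wells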
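Test system: HEK293 cells stably carrying human TRPML3-YFP; Doses: single dose, 3 µM final nominal compound, 0.3% DMSO final; Schedule: dye loading 1 h 37 °C then 30 min ambient, 125 s read; Technique: Fluo-8 calcium fluorescence; Benchmarks: high control carbachol 87 µM, low control DMSO.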
OXTR ag: human OXTR agonists, primary screen, fluorescence, CHO-OTR cells, Fluo-8 calcium; Oxytocin receptor (Homo sapiens), P30559; Fluo-8 calcium fluorescence; normalized: DMSO 0%, oxytocin 100%; activation, % at 3 µM; hit rate 0.32% among 320,000;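 active = activation above the mean of all tested compounds plus 3 SD, cutoff set per screening run, cut at about 20% in these data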;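 note: peak over basal fluorescence ratio from a 100 s FLIPR kinetic read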
zfTRPN1 agonist: zebrafish TRPN1 channel agonists, primary screen, cell-based, HEK293, calcium fluorescence; transient receptor potential cation channel N1 (TRPN1/NompC), Danio rerio; HEK293 zebrafish TRPN1-YFP, Fluo-8 calcium fluorescence; 100% = response to 87 µM carbachol; activation, % at 3 µM; hit rate 0.18% among 220,000; AID 1424, 2008;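 active = activation above its plate's cutoff, the mean activation of test wells on that plate plus 3 SD, cut at about 19% in these data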;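 note: 0% = DMSO alone and 100% = 87 µM carbachol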
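System: zebrafish TRPN1-YFP in HEK293 cells / Dosing: 3 µM single point / Timing: dye loading 1 h at 37 °C, then 30 min room temperature / Signal: Fluo-8 calcium fluorescence, excitation 470-495 nm, emission 515-575 nm / Read-out basis: percent activation from peak over basal fluorescence ratio, control-normalized / Control set: high carbachol 87 µM, low DMSO alone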
V1aR counter: agonists of human V1a receptor, primary screen, counter-screen for OXTR agonist project, fluorescence, CHO-V1R cells; Fluo-8 calcium fluorescence, agonist mode; 0% DMSO, 100% 3 nM vasopressin; Vasopressin V1a receptor (Homo sapiens), P37288; AID 2797, 2010; activation, % at 3 µM; hit rate 0.25% among 320,000;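 active = activation above the mean activation of all tested compounds plus 3 SD, per screening run, cut at about 20% in these data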;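 note: signal is peak over basal fluorescence ratio across a 100 second FLIPR read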
Target sequence (P37288 whole entry, looked up): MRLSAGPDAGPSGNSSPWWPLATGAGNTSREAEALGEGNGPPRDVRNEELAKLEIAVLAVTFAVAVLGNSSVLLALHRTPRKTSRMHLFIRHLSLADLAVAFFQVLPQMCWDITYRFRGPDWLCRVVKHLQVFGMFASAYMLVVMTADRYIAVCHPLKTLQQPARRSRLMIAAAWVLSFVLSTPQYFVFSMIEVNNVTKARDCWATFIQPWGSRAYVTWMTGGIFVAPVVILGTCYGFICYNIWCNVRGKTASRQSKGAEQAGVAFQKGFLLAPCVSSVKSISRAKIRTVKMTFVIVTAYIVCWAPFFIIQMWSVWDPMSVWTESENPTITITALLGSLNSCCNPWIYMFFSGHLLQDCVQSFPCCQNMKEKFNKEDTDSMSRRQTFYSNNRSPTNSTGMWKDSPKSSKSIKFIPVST
Starred values were filed as active, the others as inactive; x = no result shown. Sampled rows, rich in hits. Any-hit rate of the full collection: about 0.58%.

SMILES | OXTR potentiate | TRPML3 agonist | OXTR ag | zfTRPN1 agonist | V1aR counter
Cc1cc(/C=C2\C(=N)N3N=C(C(C)C)SC3=NC2=O)c(C)n1Cc1ccccc1 | -22 | 3 | 48* | 10 | 44*
COCCCN1CCN(C2Cc3ccccc3Sc3ccc(Cl)cc32)CC1 (stereo not drawn) | -2 | 1 | 6 | 1 | 5
Cc1cc(/C=C2\C(=N)N3N=C(c4ccco4)SC3=NC2=O)c(C)n1Cc1ccccc1 | -17 | 0 | 36* | 6 | 54*
CN(C)/C=N/NC(=O)c1ccccc1Cl | 8 | 1 | 0 | 1 | 0
O=C(Nc1ccccc1)Nc1cccc(C(F)(F)F)c1 | -11 | 14* | 9 | 24* | 11
CCC(C)(C)C(=O)Nc1ncc(S(=O)(=O)c2ccc([N+](=O)[O-])cc2)s1 | -23 | 11 | 33* | 12 | 22*
CC(=O)OCCn1c(C)[n+](CCOC(C)=O)c2cc(Cl)c(Cl)cc21 | 9 | 0 | 1 | 0 | 2
CCOC(=O)Cn1c(=O)oc2cc(S(=O)(=O)NCCc3ccc(C)cc3)ccc21 | -10 | 2 | 13 | 4 | 10
COc1ccccc1-c1cc(C(=O)NC2CCN(C)CC2)c2ccc(Cl)c(C)c2n1 | -3 | x | 20* | x | 12
Cc1ccc(CNS(=O)(=O)NCc2cccs2)cc1 | 6 | 0 | -2 | -3 | -1
Cn1c(=O)c2ncn(CC(=O)Nc3nc(-c4ccc(Cl)cc4)cs3)c2n(C)c1=O | -16 | 1 | 5 | 0 | 4
Cc1cc(NCc2ccccc2)c2ccccc2n1 | -2 | x | 0 | x | 4
O=C(NCc1ccc(F)cc1)C(=O)NCC1OCCN1S(=O)(=O)c1cccs1 (stereo not drawn) | 0 | 1 | 0 | 1 | 1
Cc1onc(-c2ccccc2)c1C(=O)NNC(=S)NC(=O)c1ccc(Cl)cc1Cl | -12 | 2 | 102* | 7 | 102*
COc1ccccc1OCC(=O)Nc1ccncc1 | 3 | x | 4 | x | 2
CC(C)CSC1=NSC2=NC(=O)/C(=C\c3ccccc3)C(=N)N12 | -3 | -1 | 0 | -1 | -1
Cc1ccc(N/N=C(\C#N)C(N)=S)cc1C | -33 | 13* | 17 | 24* | 14
COc1ccc(C(=O)CSc2nnc(-c3ccc(C)cc3)o2)cc1 | 0 | 0 | 1 | 0 | 1
CN(C)c1ccc(/C=C2\Oc3ccc(C#Cc4cccc(N)c4)cc3C2=O)cc1 | -13 | x | 41* | x | 41*
Cc1ccc([N+](=O)[O-])cc1NC(=O)Nc1cccc(F)c1 | x | 11 | x | 24* | x
Cc1ccc(C(=O)N(C)CCOc2ccccc2)cc1S(=O)(=O)N1CCOCC1 | -5 | x | 2 | x | 3
CCSC1=NSC2=NC(=O)/C(=C\c3coc4ccccc4c3=O)C(=N)N12 | -11 | 15* | 62* | 25* | 47*
CCN(CC)c1ccc2c(Cl)c(Br)c(=O)oc2c1 | -22 | 1 | 62* | 2 | 85*
CC(=O)Nc1sc2c(c1-c1nc3ccccc3s1)CCN(C(C)C)C2 | -3 | 9 | 1 | 24* | 1
C=CCn1c(SCC(=O)C23CC4CC(CC(C4)C2)C3)nc(O)cc1=O | -8 | 1 | 0 | 0 | 0
SMILES | OXTR potentiate | TRPML3 agonist | OXTR ag | zfTRPN1 agonist | V1aR counter
O=C(NCc1ccccc1C(F)(F)F)c1cccc2c1C(=O)c1ccc(N3CCCCC3)cc1S2(=O)=O | -11 | x | 24* | x | 25*
COc1ccc(NS(=O)(=O)c2cccc(C(=O)N/N=C/c3cn(-c4ccccc4)nc3-c3ccccc3)c2)cc1 | -1 | 0 | -1 | 0 | -1
Cc1cc(C)c(O)c(NC(=S)NC(=O)Cc2ccccc2)c1 | -20 | x | 31* | x | 29*
COc1cccc(/C=C/C(=O)OCC(=O)c2c(N)n(C)c(=O)n(C)c2=O)c1 | -12 | x | 8 | x | 11
CCOc1ccc(NS(=O)(=O)c2ccc(C(=O)NCC(c3ccco3)N(C)C)cc2)cc1 (stereo not drawn) | -17 | x | 26* | x | 23*
OCc1nc2c(ccc3ccccc32)[nH]1 | -3 | x | 0 | x | 0
Oc1ccc(C23CCCC2C2(CCCC2)c2ccc(O)cc2O3)c(O)c1 (stereo not drawn) | -15 | x | 39* | x | 28*
CC1CC1C(=O)OCC(=O)Nc1ccc(S(=O)(=O)N2CCOCC2)cc1 (stereo not drawn) | -8 | x | 3 | x | 2
Cn1cc([N+](=O)[O-])c(C(=O)Nc2nc(-c3ccc(Cl)cc3)cs2)n1 | -19 | 1 | 32* | 2 | 36*
C/C(=N\NC(=O)Cn1nc(C)c([N+](=O)[O-])c1C)c1ccc(Cl)s1 | -8 | 1 | 1 | 2 | -2
O=C(Cc1ccc(Br)cc1)Nc1ncc([N+](=O)[O-])s1 | -19 | 14* | 17 | 21* | 13
O=[N+]([O-])c1ccc(N=Nc2c(Cl)cc(O)cc2Cl)cc1 | -9 | 16* | 18 | 20* | 13
N#C/C(=C\c1ccc(N2CCCCC2)o1)C(=O)Nc1cccc(Br)c1 | -21 | 14* | 187* | 20* | 199*
COc1ccc(S(=O)(=O)N2CCC(C)CC2)cc1OC | -1 | x | 0 | x | 0
CCOc1ccc(-c2c(C(=O)N/N=C(\C)c3ccco3)nnn2-c2nonc2N)cc1 | -19 | x | 26* | x | 23*
CCC(C)NC(=O)NCc1ccccc1F (stereo not drawn) | -12 | 0 | 0 | -1 | -1
Cc1ccc(Cn2nnc(C(=O)Nc3cc(C)ccc3C)c2N)cc1 | -9 | 4 | 20* | 5 | 23*
COc1ccc(CC(=O)NC(=S)Nc2cccc(CO)c2)cc1 | -20 | x | 28* | x | 27*
Cc1ccccc1-n1c(SCC(=O)NCc2cccs2)nc2ccccc2c1=O | -3 | -1 | -2 | -1 | 0
Cc1ccccc1CN(C)C1CCN(C)CC1 | -4 | x | 0 | x | 1
CC(N)=Nc1ccc([N+](=O)[O-])cc1 | -4 | 0 | 1 | 1 | 0
CC(C)(C)c1ccc(S(=O)(=O)N2CCN(C(=O)C3CCC3)CC2)cc1 | -4 | x | 1 | x | 7
O=C1NC(=S)S/C1=C\C=C\c1ccc([N+](=O)[O-])o1 | x | 11 | x | 21* | x

Source: PubChem (The Scripps Research Institute Molecular Screening Center)
